Data published in ChEMBL document CHEMBL2429794, “Tuning the antibacterial activity of amphiphilic neamine derivatives and comparison to paromamine homologues” (J Med Chem, 2013).
≈ marks a conversion by molar mass, not a printed value.

What was measured:
Klebsiella pneumoniae = test: Antibacterial activity against Klebsiella pneumoniae ATCC 700603 after 24 hrs by geometric microdilution method; type: functional; settings: ATCC 700603, 24 h
Pseudomonas aeruginosa [1] = test: Antibacterial activity against Pseudomonas aeruginosa PA22 (PT629) expressing MexXY after 24 hrs by geometric microdilution method; type: functional
Acinetobacter lwoffii [2] = test: Antibacterial activity against Acinetobacter lwoffii ATCC 17925 after 24 hrs by geometric microdilution method; type: functional; settings: ATCC 17925, 24 h
Staphylococcus aureus [3] = test: Antibacterial activity against vancomycin-resistant Staphylococcus aureus VRS2 after 24 hrs by geometric microdilution method; type: functional; settings: VRS2, 24 h
How it was run: (§1)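 Broth cultures were incubated in plates at 37 °C, and growth was read as absorbance at 650 nm after 1, 4, 7 and 24 h. Ampicillin (16 mg/L) was the positive control and DMSO the negative control. Each MIC (μg/mL) is the average of at least three determinations.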

Staphylococcus aureus [4] = test: Antibacterial activity against Staphylococcus aureus expressing aminoglycoside-6'-N-acetyltransferase/2''-O-phosphoryltransferase after 24 hrs by geometric microdilution method; type: functional; how it was run: as §1
Pseudomonas aeruginosa [5] = test: Antibacterial activity against Pseudomonas aeruginosa ATCC 27853 after 24 hrs by geometric microdilution method; type: functional; settings: ATCC 27853, 24 h
Escherichia coli [6] = test: microbe, parasite or virus in culture; settings: ATCC 25922, 24 h
Staphylococcus aureus [7] = test: microbe, parasite or virus in culture; settings: ATCC 25923, 24 h
Escherichia coli [8] = test: Antibacterial activity against Escherichia coli L58058.1 expressing ANT2''-1A after 24 hrs by geometric microdilution method; type: functional; settings: L58058.1, 24 h
Staphylococcus aureus [9] = test: Antibacterial activity against 14- and 15-membered macrolide-resistant Staphylococcus aureus expressing MsrA efflux pump after 24 hrs by geometric microdilution method; type: functional; how it was run: as §1
Pseudomonas aeruginosa [10] = test: Antibacterial activity against Pseudomonas aeruginosa F03 expressing AAC6'-2A after 24 hrs by geometric microdilution method; type: functional; settings: F03, 24 h
Acinetobacter lwoffii [11] = test: Antibacterial activity against Acinetobacter lwoffii AI.88-483 expressing APH3'-6A after 24 hrs by geometric microdilution method; type: functional; settings: AI.88-483, 24 h
Staphylococcus aureus [12] = test: Antibacterial activity against Staphylococcus aureus expressing aminoglycoside-3'-O-phosphoryltransferase after 24 hrs by geometric microdilution method; type: functional; how it was run: as §1
Staphylococcus aureus [13] = test: Antibacterial activity against Staphylococcus aureus expressing aminoglycoside-[…] after 24 hrs by geometric microdilution method; type: functional; how it was run: as §1
Staphylococcus aureus [14] = test: Antibacterial activity against healthcare-acquired methicillin-resistant Staphylococcus aureus ATCC 33592 after 24 hrs by geometric microdilution method; type: functional; settings: ATCC 33592, 24 h; how it was run: as §1
Staphylococcus aureus [15] = test: Antibacterial activity against fluoroquinolone-resistant Staphylococcus aureus 1199B expressing NorA efflux pump after 24 hrs by geometric microdilution method; type: functional; how it was run: as §1
Escherichia coli [16] = test: Antibacterial activity against Escherichia coli PAZ505H8101 expressing AAC6'-1B after 24 hrs by geometric microdilution method; type: functional; settings: PAZ505H8101, 24 h
[17] = Cytotoxicity against murine J774 cells assessed as cell viability at 10 uM after 24 hrs by MTT assay relative to control; type: cell-based; settings: mouse, read-out: Activity
How it was run: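 Murine J774 macrophages were exposed for 24 h to compounds at 10 μM, then incubated 1 h with 0.2 mg/mL MTT. Viability was read from mitochondrial reduction of MTT to purple formazan, expressed as percent viability, and averaged over three experiments.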

[18] = Ratio of cytotoxicity against murine J774 cells to antibacterial activity against vancomycin-resistant Staphylococcus aureus VRS2; type: toxicity, cell-based; settings: mouse

| Compound | MIC (Klebsiella pneumoniae) [µg/mL] | MIC (Pseudomonas aeruginosa [1]) [µg/mL] | MIC (Acinetobacter lwoffii [2]) [µg/mL] | MIC (Staphylococcus aureus [3]) [µg/mL] | MIC (Staphylococcus aureus [4]) [µg/mL] | MIC (Pseudomonas aeruginosa [5]) [µg/mL] | MIC (Escherichia coli [6]) [µg/mL] | MIC (Staphylococcus aureus [7]) [µg/mL] | MIC (Escherichia coli [8]) [µg/mL] | MIC (Staphylococcus aureus [9]) [µg/mL] | MIC (Pseudomonas aeruginosa [10]) [µg/mL] | MIC (Acinetobacter lwoffii [11]) [µg/mL] | MIC (Staphylococcus aureus [12]) [µg/mL] | MIC (Staphylococcus aureus [13]) [µg/mL] | MIC (Staphylococcus aureus [14]) [µg/mL] | MIC (Staphylococcus aureus [15]) [µg/mL] | MIC (Escherichia coli [16]) [µg/mL] | viability at 24 h, 10 µM [17] [%] | selectivity ratio [18] |
| --- | --- | --- | --- | --- | --- | --- | --- | --- | --- | --- | --- | --- | --- | --- | --- | --- | --- | --- | --- |
| N[C@H]1[C@@H](O[C@H]2[C@H](O)[C@@H](OCc3ccc4ccccc4c3)[C@H](N)C[C@@H]2N)O[C@H](CO)[C@@H](OCc2ccc3ccccc3c2)[C@@H]1OCc1ccc2ccccc2c1 | 32 (≈ 43 µM) | 32 (≈ 43 µM) | 1 (≈ 1.34 µM) | 128 (≈ 172 µM) | 16 (≈ 21.5 µM) | 32 (≈ 43 µM) | 64 (≈ 86 µM) | 2 (≈ 2.69 µM) | 32 (≈ 43 µM) | 32 (≈ 43 µM) | 32 (≈ 43 µM) | > 128 | 4 (≈ 5.38 µM) | 8 (≈ 10.8 µM) | 64 (≈ 86 µM) | 16 (≈ 21.5 µM) | 16 (≈ 21.5 µM) | – | – |
| N[C@H]1[C@@H](O[C@H]2[C@H](O)[C@@H](OCc3ccc4ccccc4c3)[C@H](N)C[C@@H]2N)O[C@H](CO)[C@@H](O)[C@@H]1OCc1ccc2ccccc2c1 | > 128 | 128 (≈ 212 µM) | 64 (≈ 106 µM) | 16 (≈ 26.5 µM) | 32 (≈ 53 µM) | 128 (≈ 212 µM) | 128 (≈ 212 µM) | 8 (≈ 13.3 µM) | 64 (≈ 106 µM) | 32 (≈ 53 µM) | 64 (≈ 106 µM) | > 128 | 16 (≈ 26.5 µM) | 16 (≈ 26.5 µM) | 16 (≈ 26.5 µM) | 32 (≈ 53 µM) | 64 (≈ 106 µM) | – | – |
| NC[C@H]1O[C@H](O[C@H]2[C@H](O)[C@@H](O)[C@H](N)C[C@@H]2N)[C@H](N)[C@@H](O)[C@@H]1O [NEAMINE] | 32 (≈ 99.3 µM) | > 128 | 2 (≈ 6.2 µM) | ≥ 128 | 16 (≈ 49.6 µM) | > 128 | 32 (≈ 99.3 µM) | 32 (≈ 99.3 µM) | 32 (≈ 99.3 µM) | 16 (≈ 49.6 µM) | > 128 | > 128 | > 128 | > 128 | > 128 | 32 (≈ 99.3 µM) | > 128 | – | – |
| NC[C@H]1O[C@H](O[C@H]2[C@H](O)[C@@H](OCc3cccc4ccccc34)[C@H](N)C[C@@H]2N)[C@H](N)[C@@H](OCc2cccc3ccccc23)[C@@H]1O | > 128 | > 128 | 16 (≈ 26.5 µM) | 8 (≈ 13.3 µM) | 32 (≈ 53.1 µM) | 32 (≈ 53.1 µM) | 32 (≈ 53.1 µM) | 8 (≈ 13.3 µM) | 32 (≈ 53.1 µM) | 16 (≈ 26.5 µM) | 64 (≈ 106 µM) | > 128 | 8 (≈ 13.3 µM) | 16 (≈ 26.5 µM) | 8 (≈ 13.3 µM) | 16 (≈ 26.5 µM) | 16 (≈ 26.5 µM) | – | – |
| CCCCCCO[C@@H]1[C@@H](N)[C@@H](O[C@H]2[C@H](O)[C@@H](OCCCCCC)[C@H](N)C[C@@H]2N)O[C@H](CN)[C@H]1OCCCCCC | 8 (≈ 13.9 µM) | 8 (≈ 13.9 µM) | 4 (≈ 6.96 µM) | 4 (≈ 6.96 µM) | 8 (≈ 13.9 µM) | 8 (≈ 13.9 µM) | 4 (≈ 6.96 µM) | 4 (≈ 6.96 µM) | 4 (≈ 6.96 µM) | 8 (≈ 13.9 µM) | 8 (≈ 13.9 µM) | 64 (≈ 111 µM) | 4 (≈ 6.96 µM) | 8 (≈ 13.9 µM) | 4 (≈ 6.96 µM) | 4 (≈ 6.96 µM) | 4 (≈ 6.96 µM) | 40 | – |
| NC[C@H]1O[C@H](O[C@H]2[C@H](O)[C@@H](OCCCCc3ccc4ccccc4c3)[C@H](N)C[C@@H]2N)[C@H](N)[C@@H](OCCCCc2ccc3ccccc3c2)[C@@H]1O | 32 (≈ 46.6 µM) | 8 (≈ 11.6 µM) | 4 (≈ 5.82 µM) | 2 (≈ 2.91 µM) | 2 (≈ 2.91 µM) | 4 (≈ 5.82 µM) | 8 (≈ 11.6 µM) | 2 (≈ 2.91 µM) | 8 (≈ 11.6 µM) | 0.25 (≈ 0.364 µM) | 8 (≈ 11.6 µM) | 64 (≈ 93.2 µM) | 1 (≈ 1.46 µM) | 1 (≈ 1.46 µM) | 2 (≈ 2.91 µM) | 2 (≈ 2.91 µM) | 4 (≈ 5.82 µM) | 80 | > 5 |
